The structures appear in SMILES notation. Read-outs that look alike come from different tables or passages of the source.

Data set [1] deals with Fa2N-4 immortalized human hepatocytes. Kind of data set: Hepatic toxicity. The note with it: in words. The class given is cell-based.
In data set [2] the test system is 44 GPCR and other molecular targets. Put plainly: PDSP binding assay panel of 44 GPCR and other molecular targets. The procedure, abridged: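 The Psychoactive Drug Screening Program ran radioligand binding assays across 44 GPCR and other targets. Test compounds were first screened at a single 10 μM concentration. Those showing significant activity then went to Ki determination.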

A short description of data set [3]: Plasma protein binding, mouse. The data set is classed as in vitro ADME.
A short description of data set [4]: Plasma protein binding, human. The class given is in vitro ADME. The note with it: for bound to both human and mouse plasma: human and mouse plasma together; for plasma protein binding (% Bound): human.
The target in the next data set is KOR (Homo sapiens, UniProt P41145). Put plainly: PDSP radioligand binding assay, KOR.
For data set [5] the following is noted: mouse, microsomes, 1 h.

KOR, sequence (P41145 whole entry): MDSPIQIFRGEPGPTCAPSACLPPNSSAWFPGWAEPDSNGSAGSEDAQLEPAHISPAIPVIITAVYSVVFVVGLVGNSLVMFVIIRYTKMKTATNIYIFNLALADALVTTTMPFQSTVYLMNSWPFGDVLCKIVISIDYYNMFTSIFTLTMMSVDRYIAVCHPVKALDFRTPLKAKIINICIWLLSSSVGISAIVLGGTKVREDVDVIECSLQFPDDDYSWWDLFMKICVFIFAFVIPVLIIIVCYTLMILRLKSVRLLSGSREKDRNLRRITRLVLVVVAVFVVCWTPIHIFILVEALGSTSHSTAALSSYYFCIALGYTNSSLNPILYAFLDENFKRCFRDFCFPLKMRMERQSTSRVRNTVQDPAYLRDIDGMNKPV

`O=C(c1ccccn1)N(Cc1cccs1)C1(C(=O)NC2CCCCC2)CCCCC1` [1{1}, N-(1-(Cyclohexylcarbamoyl)cyclohexyl)-N-(thiophen-2-ylmethyl)picolinamide]: the “toxicity toward human hepatocytes” value in data set [1] was “significant toxicity”. The “affinity across the PDSP assay panel” value in data set [2] (in words, concentrations up to 10,000 nM) was “affinity only for the opioid receptors”. The “plasma protein binding (% Bound)” value came to 94.05 % Bound in data set [3] (1µM), 90.70 % Bound in data set [3] (10µM), 99.59 % Bound in data set [4] (1µM) and 99.07 % Bound in data set [4] (10µM). In data set [4], the “bound to both human and mouse plasma” value was 90–99%. The inhibitory constant (Ki) at KOR was determined as 0.6 nM.

On to `Clc1ccc(CSc2nnc(-c3ccccn3)n2Cc2ccco2)cc1Cl` [2{8}], for which the Ki in data set [2] (read-out: Ki values for 11 non-opioid targets, weak binding affinity, PDSP panel) is 1000 to 10000 nM. The “plasma protein binding (% Bound)” value is reported as 99.80 % Bound in data set [3] (1µM), 99.64 % Bound in data set [3] (10µM), 99.75 % Bound in data set [4] (1µM) and 99.80 % Bound in data set [4] (10µM). The “bound to both human and mouse plasma” value in data set [4] was 90–99%.

Consider `Cc1ccc(S(=O)(=O)NCc2ccc(C(=O)NCCN(Cc3ccccc3)C(C)C)cc2)cc1` [3{1}, N-(2-(Benzyl(isopropyl)amino)ethyl)-4-((4-methylphenylsulfonamido)methyl)benzamide], for which the “PAMPA Pe” value is listed as 1710–1940 ×10^−6 cm/s. In addition, the “plasma protein binding (% Bound)” value in data set [3] (1µM) worked out at 98.90 % Bound. Also, the “plasma protein binding (% Bound)” value in data set [3] (10µM) was 98.92 % Bound. For the same compound, in data set [4], the “bound to both human and mouse plasma” value was 90–99%. Further, in data set [4] (1µM), the “plasma protein binding (% Bound)” value came out at 99.67 % Bound. Also, the “plasma protein binding (% Bound)” value in data set [4] (10µM) worked out at 99.73 % Bound.

`COc1ccc(N2CCN(CCCNC(=O)Cn3c(=O)c4cccn4c4c(C)ccnc43)CC2)cc1` [4{13}, N-(3-(4-(4-Methoxyphenyl)piperazin-1-yl)propyl)-2-(1-methyl-6-oxopyrido[2,3-e]pyrrolo[1,2-a]pyrazin-5(6H)-yl)acetamide]: the “PAMPA Pe” value worked out at 2.7e-05 cm/s. Moreover, for the setting “pH 7.4”, the “PAMPA Pe” value was determined as 0.000757 cm/s. This compound also registered a hepatic microsome stability in data set [5] of 7.3 % remaining. For the same compound, the “plasma protein binding (% Bound)” value in data set [3] (1µM) came to 88.46 % Bound. In addition, the “plasma protein binding (% Bound)” value in data set [3] (10µM) was determined as 80.07 % Bound. In addition, the “bound to both human and mouse plasma” value in data set [4] is recorded as 80–94%. Further, the “plasma protein binding (% Bound)” value in data set [4] (1µM) came to 93.96 % Bound. Also, the “plasma protein binding (% Bound)” value in data set [4] (10µM) came to 88.54 % Bound.

One may read the Ki as the equilibrium dissociation constant of an inhibitor or competing ligand from its target.

(Values after publication PMC3378255 (ACS chemical neuroscience, 2012).)
